In ChEMBL document CHEMBL4390675, “Dopamine D4 Receptor-Selective Compounds Reveal Structure-Activity Relationships that Engender Agonist Efficacy” (J Med Chem, 2019):
Active and inactive are the calls of the source. The rule behind the calls is not given here.

Tests used:
[1] = target: T1, D(4) dopamine receptor (Homo sapiens, UniProt P21917); assay: Antagonist activity at human D4 receptor expressed in CHOK1 cells assessed as inhibition of dopamine-induced beta-arrestin recruitment measured after 90 mins by luminescence assay; type: cell-based; details: read-out: IC50
T1 sequence (P21917 whole entry): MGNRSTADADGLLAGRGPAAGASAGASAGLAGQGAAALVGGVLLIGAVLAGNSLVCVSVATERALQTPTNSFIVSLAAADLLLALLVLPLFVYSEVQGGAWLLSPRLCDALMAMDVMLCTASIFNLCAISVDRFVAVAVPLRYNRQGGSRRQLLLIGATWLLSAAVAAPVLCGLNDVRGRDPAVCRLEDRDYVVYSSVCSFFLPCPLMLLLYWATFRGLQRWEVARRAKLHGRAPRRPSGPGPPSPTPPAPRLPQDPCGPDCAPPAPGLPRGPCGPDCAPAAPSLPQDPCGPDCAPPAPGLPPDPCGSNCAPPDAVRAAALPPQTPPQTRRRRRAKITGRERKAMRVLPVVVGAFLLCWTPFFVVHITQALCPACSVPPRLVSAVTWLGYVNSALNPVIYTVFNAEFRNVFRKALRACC

[2] = target: T2, D(4) dopamine receptor (Homo sapiens) (UniProt P21917); assay: Agonist activity at human D4 receptor expressed in CHOK1 cells assessed as inhibition of forskolin-induced cAMP accumulation measured after 30 mins by Eu-cAMP tracer based TR-FRET assay relative to dopamine; type: functional, cell-based
T2 sequence (whole entry): T1 sequence (P21917 whole entry)
Outline: (§1)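 LANCE Ultra TR-FRET cAMP assay in CHO-K1 cells stably expressing human D2R long isoform or D4R. Cells were plated in HBSS/5 mM HEPES/0.2 μM metabisulfite, then immediately given compound plus forskolin (10 μM final) for 30 min at room temperature. Eu-cAMP tracer and ULight-anti-cAMP were added for 2 h in the dark. Values are % of maximal dopamine signal, nonlinear regression of triplicate runs, n = 3–4.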

[3] = target: T1, D(4) dopamine receptor; assay: Antagonist activity at human D4 receptor expressed in CHOK1 cells assessed as suppression of dopamine-induced inhibition of forskolin-stimulated cAMP accumulation measured after 30 mins by Eu-cAMP tracer based TR-FRET assay; type: functional, cell-based
[4] = target: T1, D(4) dopamine receptor; assay: Agonist activity at human D4 receptor expressed in CHOK1 cells assessed as induction of beta-arrestin recruitment measured after 90 mins by luminescence assay; type: cell-based
Outline: (§2)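 PathHunter enzyme-complementation assay in CHO-K1 cells stably expressing human D2R long isoform, D3R or D4R, seeded overnight in Ham's F12/10% FBS. Compounds were diluted in PBS with 0.2 μM sodium metabisulfite and applied at multiple concentrations for 90 min at 37 °C. Detection reagent was added for 45–60 min at room temperature, then luminescence was read. Values are % of maximal dopamine response, from nonlinear regression of triplicate runs, mean ± SEM, n = 3–4.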

[5] = target: T3, D(3) dopamine receptor (Homo sapiens, UniProt P35462); assay: Displacement of [3H]N-methylspiperone from human D3 receptor expressed in HEK293 cell membranes measured after 60 mins by scintillation counting method
T3 sequence (P35462 whole entry): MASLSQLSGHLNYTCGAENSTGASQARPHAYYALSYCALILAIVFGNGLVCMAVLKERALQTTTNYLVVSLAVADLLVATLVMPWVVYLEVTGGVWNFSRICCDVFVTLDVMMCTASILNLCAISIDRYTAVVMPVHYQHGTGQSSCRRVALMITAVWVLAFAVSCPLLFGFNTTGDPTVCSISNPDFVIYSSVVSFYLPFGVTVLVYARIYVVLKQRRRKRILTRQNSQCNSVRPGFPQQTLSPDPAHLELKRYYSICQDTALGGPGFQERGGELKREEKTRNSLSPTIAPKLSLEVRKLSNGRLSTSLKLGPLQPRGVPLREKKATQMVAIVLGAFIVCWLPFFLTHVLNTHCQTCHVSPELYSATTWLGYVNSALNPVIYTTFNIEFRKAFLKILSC
Outline: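 HEK293 cells stably expressing human D3R; membranes in EBSS buffer pH 7.4, stored at −80 °C. 20 μg protein/well with 0.4 nM [3H]N-methylspiperone (final), half-log dilutions in 30% DMSO, in triplicate. 60 min at room temperature, then GF/B filtration. Nonspecific binding with 10 μM (+)-butaclamol.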

[6] = target: T2, D(4) dopamine receptor (Homo sapiens); assay: Agonist activity at human D4 receptor expressed in CHOK1 cells assessed as induction of beta-arrestin recruitment measured after 90 mins by luminescence assay relative to control; type: cell-based; outline: as §2
[7] = target: T1, D(4) dopamine receptor; assay: Agonist activity at human D4 receptor expressed in CHOK1 cells assessed as inhibition of forskolin-induced cAMP accumulation measured after 30 mins by Eu-cAMP tracer based TR-FRET assay; type: functional, cell-based; outline: as §1
[8] = target: T2, D(4) dopamine receptor (Homo sapiens); assay: Antagonist activity at human D4 receptor expressed in CHOK1 cells assessed as inhibition of dopamine-induced beta-arrestin recruitment measured after 90 mins by luminescence assay relative to control; type: cell-based; parameters: concentration or dose not given beside the values
[9] = target: T3, D(3) dopamine receptor; assay: Agonist activity at human D3 receptor expressed in CHOK1 cells assessed as induction of beta-arrestin recruitment measured after 90 mins by luminescence assay; type: cell-based; outline: as §2
[10] = target: T1, D(4) dopamine receptor; assay: Displacement of [3H]N-methylspiperone from human D4.4 receptor expressed in HEK293 cell membranes measured after 60 mins by scintillation counting method
Outline: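 Frozen HEK293 membranes stably expressing human D4.4R (30 μg/well) in EBSS-bicarbonate buffer, pH 7.4, were incubated with 0.4 nM [3H]N-methylspiperone and half-log compound dilutions (30% DMSO vehicle) for 60 min at room temperature. Nonspecific binding was defined by 10 μM (+)-butaclamol. Samples were filtered on GF/B filters and counted by scintillation.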

[11] = target: T2, D(4) dopamine receptor (Homo sapiens); assay: Antagonist activity at human D4 receptor expressed in CHOK1 cells assessed as suppression of dopamine-induced inhibition of forskolin-stimulated cAMP accumulation measured after 30 mins by Eu-cAMP tracer based TR-FRET assay relative to dopamine; type: functional, cell-based; parameters: concentration or dose not given beside the values
[12] = target: T4, D(2) dopamine receptor (Homo sapiens, UniProt P14416); assay: Antagonist activity at human D2L receptor expressed in CHOK1 cells assessed as inhibition of dopamine-induced beta-arrestin recruitment measured after 90 mins by luminescence assay; type: cell-based
T4 sequence (P14416 whole entry, canonical isoform): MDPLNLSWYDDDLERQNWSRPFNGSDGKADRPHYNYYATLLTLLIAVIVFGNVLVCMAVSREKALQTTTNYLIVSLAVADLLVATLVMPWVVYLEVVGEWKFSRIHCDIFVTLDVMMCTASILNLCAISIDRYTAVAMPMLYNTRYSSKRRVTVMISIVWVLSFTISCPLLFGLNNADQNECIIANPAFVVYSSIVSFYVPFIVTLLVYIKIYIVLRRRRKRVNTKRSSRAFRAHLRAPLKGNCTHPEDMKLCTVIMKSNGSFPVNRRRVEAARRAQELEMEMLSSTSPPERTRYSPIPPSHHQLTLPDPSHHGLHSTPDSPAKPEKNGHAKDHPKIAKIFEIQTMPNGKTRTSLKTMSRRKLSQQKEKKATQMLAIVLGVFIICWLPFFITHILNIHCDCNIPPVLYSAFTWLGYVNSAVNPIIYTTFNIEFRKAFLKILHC
Outline: (§3)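 Antagonist-mode PathHunter β-arrestin assay in CHO-K1 cells stably expressing human D2R long isoform or D3R, seeded overnight. Compound dilutions in PBS with 0.2 μM metabisulfite were co-incubated with an EC80 dopamine concentration for 90 min at 37 °C. Detection reagent was added for 45–60 min at room temperature, then luminescence was read. Values are % of dopamine EC80 response, from nonlinear regression of triplicate runs, n = 3–4.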

[13] = target: T4, D(2) dopamine receptor; assay: Agonist activity at human D2L receptor expressed in CHOK1 cells assessed as induction of beta-arrestin recruitment measured after 90 mins by luminescence assay relative to control; type: cell-based
Outline: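 PathHunter enzyme-complementation assay in CHO-K1 cells stably expressing human D2R long isoform, seeded 2625 cells/well and incubated overnight. Compounds diluted in PBS with 0.2 μM sodium metabisulfite, tested at multiple concentrations, 90 min at 37 °C. Detection reagent then 45–60 min at room temperature, luminescence read. Normalized to maximal dopamine response. Nonlinear regression of triplicate runs, n = 3–4.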

[14] = target: T3, D(3) dopamine receptor; assay: Antagonist activity at human D3 receptor expressed in CHOK1 cells assessed as inhibition of dopamine-induced beta-arrestin recruitment measured after 90 mins by luminescence assay; type: cell-based; outline: as §3
[15] = target: T4, D(2) dopamine receptor; assay: Antagonist activity at human D2L receptor expressed in CHOK1 cells assessed as suppression of dopamine-induced inhibition of forskolin-stimulated cAMP accumulation measured after 30 mins by Eu-cAMP tracer based TR-FRET assay relative to dopamine; type: cell-based; details: 0.5 h
[16] = target: T4, D(2) dopamine receptor; assay: Agonist activity at human D2L receptor expressed in CHOK1 cells assessed as inhibition of forskolin-induced cAMP accumulation measured after 30 mins by Eu-cAMP tracer based TR-FRET assay relative to dopamine; type: cell-based; details: 0.5 h
[17] = target: T3, D(3) dopamine receptor; assay: Displacement of [3H](R)-(+)-7-OH-DPAT from human D3 receptor expressed in HEK293 cell membranes measured after 90 mins by scintillation counting method
Outline: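 Fresh HEK293 hD3R membranes (40 μg/well) in 50 mM Tris, 10 mM MgCl2, 1 mM EDTA, pH 7.4 were incubated with 0.5 nM [3H]-(R)-(+)-7-OH-DPAT and half-log compound dilutions in 30% DMSO for 90 min at room temperature. Nonspecific binding was defined with 10 μM (+)-butaclamol. Samples were filtered on PEI-soaked GF/B filters and counted by scintillation.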

[18] = target: D(1B) dopamine receptor (Homo sapiens) (UniProt P21918); assay: Antagonist activity at D5 receptor (unknown origin) stably expressed in CHOK1 cells assessed as inhibition of dopamine-induced beta-arrestin recruitment measured after 90 mins by luminescence assay; type: cell-based
D(1B) dopamine receptor (Homo sapiens), sequence (P21918 whole entry): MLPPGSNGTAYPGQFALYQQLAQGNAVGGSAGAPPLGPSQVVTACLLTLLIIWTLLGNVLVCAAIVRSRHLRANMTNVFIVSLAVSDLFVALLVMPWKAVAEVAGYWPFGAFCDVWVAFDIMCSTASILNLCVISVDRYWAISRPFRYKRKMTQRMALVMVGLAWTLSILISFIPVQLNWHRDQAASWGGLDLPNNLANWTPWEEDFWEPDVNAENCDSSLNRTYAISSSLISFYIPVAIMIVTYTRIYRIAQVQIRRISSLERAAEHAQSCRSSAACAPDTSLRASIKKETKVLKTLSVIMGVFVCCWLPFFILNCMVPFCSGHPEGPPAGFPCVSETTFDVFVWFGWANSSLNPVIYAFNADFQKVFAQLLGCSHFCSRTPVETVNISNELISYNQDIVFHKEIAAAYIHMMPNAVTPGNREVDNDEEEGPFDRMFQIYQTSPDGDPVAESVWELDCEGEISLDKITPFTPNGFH

[19] = target: D(1B) dopamine receptor (Homo sapiens) (UniProt P21918); assay: Agonist activity at D5 receptor (unknown origin) stably expressed in CHOK1 cells assessed as induction of beta-arrestin recruitment measured after 90 mins by luminescence assay; type: cell-based
[20] = target: D(1A) dopamine receptor (Homo sapiens) (UniProt P21728); assay: Antagonist activity at D1 receptor (unknown origin) stably expressed in CHOK1 cells assessed as inhibition of dopamine-induced beta-arrestin recruitment measured after 90 mins by luminescence assay; type: cell-based
D(1A) dopamine receptor (Homo sapiens), sequence (P21728 whole entry): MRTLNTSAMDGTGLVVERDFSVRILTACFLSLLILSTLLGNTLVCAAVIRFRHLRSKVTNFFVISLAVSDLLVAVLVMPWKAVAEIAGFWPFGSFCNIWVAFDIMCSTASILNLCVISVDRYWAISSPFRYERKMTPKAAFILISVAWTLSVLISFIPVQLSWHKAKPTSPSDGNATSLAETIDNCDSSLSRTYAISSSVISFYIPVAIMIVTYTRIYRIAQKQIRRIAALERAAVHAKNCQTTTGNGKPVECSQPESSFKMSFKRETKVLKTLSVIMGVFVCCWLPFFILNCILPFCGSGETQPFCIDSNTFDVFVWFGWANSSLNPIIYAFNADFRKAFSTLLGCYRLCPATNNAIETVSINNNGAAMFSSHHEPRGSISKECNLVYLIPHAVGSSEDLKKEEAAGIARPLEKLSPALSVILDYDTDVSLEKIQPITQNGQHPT

[21] = target: D(1A) dopamine receptor (Homo sapiens) (UniProt P21728); assay: Agonist activity at D1 receptor (unknown origin) stably expressed in CHOK1 cells assessed as induction of beta-arrestin recruitment measured after 90 mins by luminescence assay; type: cell-based
[22] = target: T3, D(3) dopamine receptor; assay: Agonist activity at human D3 receptor expressed in CHOK1 cells assessed as induction of beta-arrestin recruitment measured after 90 mins by luminescence assay relative to control; type: cell-based; outline: as §2
[23] = target: T4, D(2) dopamine receptor; assay: Antagonist activity at human D2L receptor expressed in CHOK1 cells assessed as inhibition of dopamine-induced beta-arrestin recruitment measured after 90 mins by luminescence assay relative to control; type: cell-based; outline: as §3
[24] = target: T4, D(2) dopamine receptor; assay: Agonist activity at human D2L receptor expressed in CHOK1 cells assessed as inhibition of forskolin-induced cAMP accumulation measured after 30 mins by Eu-cAMP tracer based TR-FRET assay; type: cell-based; outline: as §1
[25] = target: T4, D(2) dopamine receptor; assay: Agonist activity at human D2L receptor expressed in CHOK1 cells assessed as induction of beta-arrestin recruitment measured after 90 mins by luminescence assay; type: cell-based; outline: as §2
[26] = target: T3, D(3) dopamine receptor; assay: Antagonist activity at human D3 receptor expressed in CHOK1 cells assessed as inhibition of dopamine-induced beta-arrestin recruitment measured after 90 mins by luminescence assay relative to control; type: cell-based; outline: as §3
[27] = target: T1, D(4) dopamine receptor; assay: Displacement of [3H](R)-(+)-7-OH-DPAT from human D4.4 receptor expressed in HEK293 cell membranes measured after 90 mins by scintillation counting method
Outline: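 HEK293 cells stably expressing human D4.4R; membranes used fresh in 50 mM Tris, 10 mM MgCl2, 1 mM EDTA, pH 7.4. 60 μg protein/well with 3 nM [3H]-(R)-(+)-7-OH-DPAT (final), half-log dilutions in 30% DMSO, in triplicate. 90 min at room temperature, then GF/B filtration. Nonspecific binding with 10 μM (+)-butaclamol.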

SMILES | IC50 [1] | Emax [2] | IC50 [3] | EC50 ([4]; read-out: EC50) | Ki [5] | Emax [6] | EC50 ([7]; read-out: EC50) | inhibition [8] | EC50 ([9]; read-out: EC50) | Ki [10] | inhibition [11] | IC50 [12] | Emax [13] | IC50 [14] | inhibition (INH) [15] | Emax [16] | Ki [17] | inhibition [18] | EC50 [4] | Activity [19] | other results
O=C(CN1CCN(c2ccccn2)CC1)Nc1cccnc1 | 25.8 µM | 47.3% | 86.5 µM | 2.66 µM | > 50 µM | 19% | 1.07 µM | 100% | 2.8 µM | 6.41 µM | 100% | Not Active | 21.3% | Not Active | 100% | 38.6% |  |  |  |  | 
Cc1cccc(NC(=O)CCN2CCC(c3ccccn3)CC2)c1 | 3.8 µM |  | 6.34 µM |  | 3.04 µM |  | 0.349 µM |  | 0.97 µM | > 10 µM |  |  | 48.9% |  |  | 83.1% | 0.51 µM | inactive | Not Active | inactive | inhibition [20]: inactive; Activity [21]: inactive; Emax [22]: 55.4%; INH [23]: 72.1%; IC50 ([14]; read-out: IC50): > 50 µM
O=C(CN1CCN(c2ccc(Cl)cn2)CC1)Nc1cccnc1 | 23.4 µM |  | 40 µM |  | > 50 µM |  |  |  |  | 5 µM |  | Not Active |  | Not Active | 100% |  |  |  | Not Active |  | EC50 [24]: Not Active; EC50 [7]: Not Active; EC50 [25]: Not Active; EC50 [9]: Not Active; INH [23]: Not Active
Cc1cccc(NC(=O)CN2CCN(c3ccccn3)CC2)c1 | 0.313 µM | 64.2% | 0.0827 µM | 0.394 µM | > 10 µM | 30.7% | 0.0036 µM | 78.9% | 6.35 µM | 0.212 µM | 43.2% |  | 23.9% |  |  | 19% | 6.48 µM | inactive |  | inactive | inhibition [26]: inactive; inhibition [20]: inactive; Activity [21]: inactive; Ki [27]: 0.00189 µM; Emax [22]: 49.4%; IC50 ([14]; read-out: IC50): > 100 µM
